Measured values: ChEMBL document CHEMBL1152185, “Synthesis of a novel 6,14-epoxymorphinan derivative and its pharmacology” (Bioorg Med Chem Lett, 2008)
Active and inactive are the calls of the source. The calls are words filed in the database; no cut-off is given here.

Tests used:
[1] = molecular target: Mu-type opioid receptor (Mus musculus, UniProt P42866); assay: Displacement of [3H]DAMGO from mu opioid receptor in mouse whole brain without cerebellum
Method in brief: (§1)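 Competition binding on mouse whole-brain membranes, using [³H]DAMGO for mu and [³H]DPDPE for delta. % specific binding was plotted against log concentration, and IC50 was derived from the curve.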

[2] = molecular target: Delta-type opioid receptor (Mus musculus, UniProt P32300); assay: Displacement of [3H]DPDPE from delta opioid receptor in mouse whole brain without cerebellum; method in brief: as §1
Delta-type opioid receptor, sequence (P32300 whole entry): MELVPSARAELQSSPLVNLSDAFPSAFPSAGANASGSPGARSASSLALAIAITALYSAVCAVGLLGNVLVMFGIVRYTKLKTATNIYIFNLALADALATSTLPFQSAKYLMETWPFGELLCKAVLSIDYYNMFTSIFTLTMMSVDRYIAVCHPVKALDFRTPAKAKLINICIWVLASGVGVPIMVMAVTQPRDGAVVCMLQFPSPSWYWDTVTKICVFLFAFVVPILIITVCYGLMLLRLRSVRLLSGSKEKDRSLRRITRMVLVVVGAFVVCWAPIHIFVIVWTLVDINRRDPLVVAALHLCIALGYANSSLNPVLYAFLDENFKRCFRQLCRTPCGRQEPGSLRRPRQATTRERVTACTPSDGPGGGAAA

[3] = molecular target: Kappa-type opioid receptor (Mus musculus) (UniProt P33534); assay: Agonist activity at kappa opioid receptor-mediated G-protein activation in mouse whole brain membrane without cerebellum at 10 uM by [35S]GTPgammaS binding assay; assay type: functional, cell membranes
Kappa-type opioid receptor (Mus musculus), sequence (P33534 whole entry): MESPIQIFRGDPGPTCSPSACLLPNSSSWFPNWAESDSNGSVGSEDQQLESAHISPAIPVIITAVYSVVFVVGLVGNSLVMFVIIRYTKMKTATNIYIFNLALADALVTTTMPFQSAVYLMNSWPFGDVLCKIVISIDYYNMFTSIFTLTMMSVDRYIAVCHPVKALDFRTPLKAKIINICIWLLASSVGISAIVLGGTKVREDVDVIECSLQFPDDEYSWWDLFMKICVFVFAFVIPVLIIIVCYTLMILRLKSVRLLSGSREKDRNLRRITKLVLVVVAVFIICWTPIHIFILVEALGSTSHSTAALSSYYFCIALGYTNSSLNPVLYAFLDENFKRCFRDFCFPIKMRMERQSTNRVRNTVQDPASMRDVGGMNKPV
Method in brief: (§2)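 Mouse whole-brain membranes (cerebellum removed) incubated with [³⁵S]GTPγS and GDP plus agonist at 10^-5 M, alone or together with nor-BNI or b-FNA (levels not given). The read-out is % stimulation of [³⁵S]GTPγS binding.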

[4] = molecular target: Kappa-type opioid receptor (Mus musculus) (UniProt P33534); assay: Agonist activity at kappa opioid receptor-mediated G-protein activation in mouse whole brain membrane without cerebellum at 10 uM by [35S]GTPgammaS binding assay in presence of nor-BNI; assay type: functional, cell membranes; method in brief: as §2
[5] = molecular target: Kappa-type opioid receptor (Mus musculus) (UniProt P33534); assay: Agonist activity at kappa opioid receptor-mediated G-protein activation in mouse whole brain membrane without cerebellum at 10 uM by [35S]GTPgammaS binding assay in presence of beta-funaltrexamine; assay type: functional, cell membranes; method in brief: as §2
[6] = tested on: Mus musculus; assay: Antinociceptive activity in mouse at 10 mg/kg, sc by hotplate test; assay type: functional, organism-based; set-up: dose 10 mg/kg
Method in brief: (§3)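 Mice were given agonist 10 mg/kg sc, and antinociception was read in the hot-plate and tail-flick tests. Pretreatment was saline or nor-BNI (5 or 20 mg/kg sc) 24 h before agonist. Data are mean with SEM, n = 6–8, compared with the saline–agonist group.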

[7] = tested on: Mus musculus; assay: Antinociceptive activity in mouse at 10 mg/kg, sc by tail-flick test; assay type: functional, organism-based; set-up: dose 10 mg/kg; method in brief: as §3
[8] = tested on: Mus musculus; assay: Antinociceptive activity in mouse assessed as inhibition of analgesia at 10 mg/kg, sc pretreated with 20 mg/kg, sc nor-BNI for 24 hrs by hotplate test; assay type: functional, organism-based; method in brief: as §3
[9] = tested on: Mus musculus; assay: Antinociceptive activity in mouse assessed as inhibition of analgesia at 10 mg/kg, sc pretreated with 20 mg/kg, sc nor-BNI for 24 hrs by tail-flick test; assay type: functional, organism-based; method in brief: as §3
[10] = tested on: Mus musculus; assay: Antinociceptive activity in mouse assessed as inhibition of analgesia at 10 mg/kg, sc pretreated with 20 mg/kg, sc beta-funaltrexamine for 24 hrs by hotplate test; assay type: functional, organism-based
Method in brief: (§4)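 Mouse hot-plate and tail-flick antinociception after agonist 10 mg/kg sc. Pretreatment was saline, b-FNA 20 mg/kg sc or NTI 3 mg/kg sc, given at 24 h or 30 min before agonist. Data are mean with SEM of 6–8 trials.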

[11] = tested on: Mus musculus; assay: Antinociceptive activity in mouse assessed as inhibition of analgesia at 10 mg/kg, sc pretreated with 20 mg/kg, sc beta-funaltrexamine for 24 hrs by tail-flick test; assay type: functional, organism-based; method in brief: as §4
[12] = tested on: Mus musculus; assay: Antinociceptive activity in mouse assessed as inhibition of analgesia at 10 mg/kg, sc pretreated with 3 mg/kg, sc NTI for 24 hrs by hotplate test; assay type: functional, organism-based; method in brief: as §4
[13] = tested on: Mus musculus; assay: Antinociceptive activity in mouse assessed as inhibition of analgesia at 10 mg/kg, sc pretreated with 3 mg/kg, sc NTI for 24 hrs by tail-flick test; assay type: functional, organism-based; method in brief: as §4
[14] = molecular target: Kappa-type opioid receptor (Cavia porcellus, UniProt P41144); assay: Displacement of [3H]U69,593 from kappa opioid receptor in guinea pig cerebellum; assay type: tissue-based
Kappa-type opioid receptor, sequence (P41144 whole entry): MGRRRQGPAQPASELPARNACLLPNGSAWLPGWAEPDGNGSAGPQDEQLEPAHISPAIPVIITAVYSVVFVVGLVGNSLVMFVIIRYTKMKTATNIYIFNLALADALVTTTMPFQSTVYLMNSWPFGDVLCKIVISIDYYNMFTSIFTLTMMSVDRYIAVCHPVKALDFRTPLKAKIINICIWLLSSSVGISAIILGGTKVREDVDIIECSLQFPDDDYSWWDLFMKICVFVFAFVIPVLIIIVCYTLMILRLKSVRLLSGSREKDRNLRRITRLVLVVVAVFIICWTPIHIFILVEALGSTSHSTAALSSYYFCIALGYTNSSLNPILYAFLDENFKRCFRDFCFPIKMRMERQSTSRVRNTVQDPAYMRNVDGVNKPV

Mu-type opioid receptor, sequence (P42866 whole entry): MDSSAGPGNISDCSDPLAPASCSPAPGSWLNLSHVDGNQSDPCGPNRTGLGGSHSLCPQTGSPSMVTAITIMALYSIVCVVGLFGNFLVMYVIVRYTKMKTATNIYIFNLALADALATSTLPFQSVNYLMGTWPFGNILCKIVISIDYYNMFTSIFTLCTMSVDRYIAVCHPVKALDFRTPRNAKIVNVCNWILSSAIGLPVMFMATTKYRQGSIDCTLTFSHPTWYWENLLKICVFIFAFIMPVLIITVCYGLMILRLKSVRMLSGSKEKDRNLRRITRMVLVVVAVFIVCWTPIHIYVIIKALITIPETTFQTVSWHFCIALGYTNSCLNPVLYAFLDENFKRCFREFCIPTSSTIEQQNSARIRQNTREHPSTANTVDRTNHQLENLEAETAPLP

In the case of `O=C(NC[C@]12CC[C@@]3(O1)[C@@H]1Cc4ccc(O)cc4[C@@]3(CCN1CC1CC1)C2)c1ccccc1`, the IC50 [1] is reported as 0.288 nM, the IC50 [2] is reported as 2.07 nM and the Activity [3] is reported as 29.8%. For the same compound, the Activity [4] was 10.7%, the Activity [5] was 19.2% and the Activity [6] was “Active”. The Activity [7] was “Active”, the Activity [8] was “Active” and the Activity [9] was “Active”. For the same compound, the Activity [10] was “inactive”, the Activity [11] was “inactive” and the Activity [12] was “inactive”. The Activity [13] was “inactive”.
With `O=C1N(CCc2ccccc2)CO[C@]12CC[C@@]1(O)[C@@H]3Cc4ccc(O)c5c4[C@@]1(CCN3CC1CC1)[C@H]2O5` the Ki [1] was 4.54 nM, the Ki [2] was 4.82 nM and the Ki [14] was 8.66 nM.
